The record followed here is ChEMBL document CHEMBL5506039, “Discovery and Optimization of Tambjamines as a Novel Class of Antileishmanial Agents” (J Med Chem, 2024).

As usually defined, the pEC50 is the negative decadic logarithm of the EC50, by convention in mol/L. Broadly, the EC50 is the concentration needed to bring the measured effect to its halfway point. By half-life is commonly meant the time needed for the level to fall by half in the phase considered.

Data set [1] concerns Leishmania mexicana. The experiment in a line: Antileishmanial activity against Leishmania mexicana MNYC/BZ/62/M379 amastigotes expressing red-shifted firefly luciferase from integrated ribosomal (28S) RNA locus infected in mouse J774.A1 cells assessed as parasite survival at 0.1 uM measured after 96 hrs by luminescence based analysis relative to control. The data set is classed as functional. Particulars: MNYC/BZ/62/M379, J774.A1.

The nature of data set [2]: Cytotoxicity against mouse J774.A1 cells assessed as cell survival at 0.1 uM measured after 96 hrs by SYBR Green II dye based analysis relative to control. It counts as toxicity. The following applies: read-out: Survival. In a few lines: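 Uninfected J774A.1 mouse macrophages were plated at 1 × 10⁴ cells/well in DMEM with 10% heat-inactivated FBS and left 3 h at 37 °C to reattach. Compounds were added from DMSO, and analogues were screened at 0.1 μM. After 96 h at 37 °C in 5% CO₂, medium was removed. SYBR Green II (1:1000 in 1% Triton/PBS) was added for 1 h in the dark at room temperature, and fluorescence was read at Ex 485/Em 535 as a DNA-content measure of viability.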

Data set [3] has as its system Leishmania mexicana. Kind of data set: Antileishmanial activity against Leishmania mexicana MNYC/BZ/62/M379 amastigotes expressing red-shifted firefly luciferase from integrated ribosomal (28S) RNA locus infected in mouse J774.A1 cells assessed as reduction in parasite survival measured after 96 hrs by luminescence based analysis. It counts as functional, organism-based. Particulars: MNYC/BZ/62/M379, J774.A1, 96 h. The essentials:
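J774A.1 macrophages infected with stationary-phase luciferase-expressing promastigotes at 10:1 parasites:macrophage, overnight at 37 °C, 5% CO₂. Non-internalized parasites washed off and 1 × 10⁴ cells/well replated in MEM/10% HI-FBS. Compounds in DMSO added as serial 3-fold dilutions (typically 10 μM–1 nM) for 96 h. Luciferase luminescence read; EC50 from log-transformed sigmoidal variable-slope fit. Mean ± SD of ≥2 independent experiments.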

The nature of data set [4]: Cytotoxicity against mouse J774.A1 cells assessed as reduction in cell survival measured after 96 hrs by SYBR Green II dye based analysis. The data set is classed as toxicity. The essentials: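 Uninfected J774A.1 macrophages, 1 × 10⁴ cells/well in DMEM/10% HI-FBS, reattached 3 h, then exposed to compounds for 96 h. DNA content read after lysis with SYBR Green II (1:1000 in 1% Triton/PBS), 1 h dark at room temperature, fluorescence Ex 485/Em 535.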

Data set [5] can be described thus: Therapeutic index, ratio of EC50 for mouse J774.A1 cells to EC50 for antileishmanial activity against Leishmania mexicana MNYC/BZ/62/M379 amastigotes expressing red-shifted firefly luciferase from integrated ribosomal (28S) RNA locus infected in mouse J774.A1 cells. The data set is classed as toxicity, cell-based. The following applies: read-out: TI.
Data set [6] is described as follows: Metabolic stability in pre-warmed pooled human liver microsomes assessed as half life at 1 uM measured upto 60 mins by LC-MS analysis. It counts as ADME, Microsome. The essentials:
(§1)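 Compound at 1 μM final with 0.5 mg/mL pooled human or mouse liver microsomes, 1.3 mM NADP and 3.3 mM MgCl₂ in 100 mM potassium phosphate, pH 7.4. Reaction started with 1 U/mL G6PD at 37 °C with shaking.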
In general terms: Liver microsomes are vesicles of endoplasmic reticulum, rich in cytochrome P450 enzymes.

Data set [7] in a line: Metabolic stability in pre-warmed pooled mouse liver microsomes assessed as half life at 1 uM measured upto 60 mins by LC-MS analysis. It counts as ADME, Microsome. The essentials: as §1

pEC50: −log10 of the molar value.

For the molecule `COC1=CC(c2ccc[nH]2)=N/C1=C\Nc1ccc(OC(F)(F)F)cc1.Cl`, the survival at 0.1 µM in the data set with Leishmania mexicana [1] is 18.9%. Also, in data set [2], the viability at 96 h, 0.1 µM was found to be 89.6%. In the data set with Leishmania mexicana [3], the pEC50 is 7.14. The EC50 at 96 h in data set [4] was greater than 1000 nM. Further, the selectivity ratio in data set [5] was greater than 14. In addition, the half-life at 1 µM in data set [6] is greater than 60 min.

For the molecule `COC1=CC(c2ccc(Cc3ccc(OC)cc3)[nH]2)=N/C1=C\NC1CCCCCC1.Cl`, the survival at 0.1 µM in the data set with Leishmania mexicana [1] is -0.11%. Further, the viability at 96 h, 0.1 µM in data set [2] is 84.6%. The pEC50 in the data set with Leishmania mexicana [3] is 7.79. Also, the EC50 at 96 h in data set [4] came to 959 nM. For the same molecule, the selectivity ratio in data set [5] was 59. Moreover, the half-life at 1 µM in data set [6] came out at 25.6 min.

`COC1=CC(c2ccc[nH]2)=N/C1=C\Nc1ccc2c(c1)OCCO2.Cl`: the survival at 0.1 µM in the data set with Leishmania mexicana [1] is 9.03%. Moreover, the viability at 96 h, 0.1 µM in data set [2] is 77.3%. Besides, in the data set with Leishmania mexicana [3], the pEC50 was 7.49. The EC50 at 96 h in data set [4] was greater than 1000 nM. In data set [5], the selectivity ratio is greater than 31. In addition, the half-life at 1 µM in data set [6] was greater than 60 min; in data set [7] it was 15.8 min.

For the molecule `C(/NCC1CCCCCC1)=C1/N=C(c2ccc[nH]2)C2=C1CCCC2.Cl`, the survival at 0.1 µM with Leishmania mexicana [1] was determined as 16.1%. In addition, the viability at 96 h, 0.1 µM in data set [2] amounted to 75%. The half-life at 1 µM in data set [6] and in data set [7] was greater than 60 min in each case.

`CCc1ccc(C2=N/C(=C\NC3CCCCCC3)C(OC)=C2)[nH]1.Cl`: the survival at 0.1 µM in the data set with Leishmania mexicana [1] is 0.3%. Moreover, the viability at 96 h, 0.1 µM in data set [2] turned out to be 52.5%. In the data set on Leishmania mexicana [3], the pEC50 was 7.43. The EC50 at 96 h in data set [4] is 512 nM. In addition, the selectivity ratio in data set [5] was found to be 14. Further, the half-life at 1 µM in data set [6] is greater than 60 min.

For `COC1=CC(c2ccc(Cc3ccc(OC)cc3)[nH]2)=N/C1=C\NC1CCCCCCC1.Cl`, in the data set with Leishmania mexicana [1], the survival at 0.1 µM is -0.11%. For the same molecule, the viability at 96 h, 0.1 µM in data set [2] was 84.8%. For the same molecule, the negative logarithm of the EC50 (pEC50) with Leishmania mexicana [3] is 7.80. Also, the EC50 at 96 h in data set [4] turned out to be 547 nM. Besides, the selectivity ratio in data set [5] was 35. Moreover, the half-life at 1 µM in data set [6] came to 50.8 min.

Regarding `Cc1ccc(Oc2ccc(N/C=C3\N=C(c4ccc[nH]4)C4=C3CCCC4)cc2)cc1.Cl`, the survival at 0.1 µM with Leishmania mexicana [1] was determined as 102%. The viability at 96 h, 0.1 µM in data set [2] was determined as 58.2%. For the same molecule, the half-life at 1 µM in data set [6] and in data set [7] was greater than 60 min each time.

As for `COC1=CC(c2ccc[nH]2)=N/C1=C\Nc1cccc(Cl)c1.Cl`, the survival at 0.1 µM with Leishmania mexicana [1] is 13.6%. In addition, the viability at 96 h, 0.1 µM in data set [2] came to 65.3%. For the same molecule, the pEC50 in the data set on Leishmania mexicana [3] was 7.04. The EC50 at 96 h in data set [4] stood at 570 nM. For the same molecule, in data set [5], the selectivity ratio turned out to be 6.2. For the same molecule, the half-life at 1 µM in data set [6] was greater than 60 min.

On to `COC1=CC(c2ccc(Cc3ccc(OC)cc3)[nH]2)=N/C1=C\NC1CCCC1.Cl`, for which, in the data set with Leishmania mexicana [1], the survival at 0.1 µM turned out to be 1.4%. Further, in data set [2], the viability at 96 h, 0.1 µM came out at 86.6%. Also, in the data set on Leishmania mexicana [3], the pEC50 is 7.62. Moreover, the EC50 at 96 h in data set [4] was 717 nM. For the same molecule, in data set [5], the selectivity ratio amounted to 30. The half-life at 1 µM in data set [6] was 11.7 min.

Consider `COC1=CC(c2ccc(Cc3ccc(OC)cc3)[nH]2)=N/C1=C\NC1CCCCC1.Cl`, for which the survival at 0.1 µM in the data set with Leishmania mexicana [1] stood at 0.01%. Further, the viability at 96 h, 0.1 µM in data set [2] was determined as 84.6%. Further, the pEC50 in the data set on Leishmania mexicana [3] was 7.65. Moreover, the EC50 at 96 h in data set [4] is 946 nM. For the same molecule, in data set [5], the selectivity ratio amounted to 42. Moreover, the half-life at 1 µM in data set [6] turned out to be 19.7 min.

For the molecule `COC1=CC(c2ccc[nH]2)=N/C1=C\Nc1ccc(Cl)c(Cl)c1.Cl`, the survival at 0.1 µM with Leishmania mexicana [1] was 23.8%. For the same molecule, the viability at 96 h, 0.1 µM in data set [2] is 67.5%. In addition, the pEC50 in the data set on Leishmania mexicana [3] was 7.00. Moreover, the EC50 at 96 h in data set [4] is greater than 1000 nM. Besides, the selectivity ratio in data set [5] was greater than 10. Also, in data set [6], the half-life at 1 µM turned out to be 56.2 min.

Regarding `COc1ccc(Oc2ccc(N/C=C3\N=C(c4ccc[nH]4)C4=C3CCCC4)cc2)cc1.Cl`, the survival at 0.1 µM in the data set with Leishmania mexicana [1] was determined as 89.8%. The viability at 96 h, 0.1 µM in data set [2] was 62.5%. The half-life at 1 µM in data set [6] and in data set [7] was greater than 60 min each time.
